In ChEMBL document CHEMBL1141572, “N-substituted 3-acetyltetramic acid derivatives as antibacterial agents” (J Med Chem, 2008):
In brackets after ≈: the same amount, converted by molar mass. Activity calls are given as the source filed them. The calls are words filed in the database; no cut-off is given here.

Columns and labels:
Staphylococcus aureus [1] = test: Antibacterial activity against methicillin-sensitive Staphylococcus aureus 8325 ATCC 35556 by micro-broth dilution method; format: functional
Bacillus subtilis = test: Antibacterial activity against Bacillus subtilis ATCC 23857 by microbroth dilution method; format: functional
Bacillus anthracis = test: Antibacterial activity against Bacillus anthracis Sterne 34F2 by micro-broth dilution method; format: functional
Pseudomonas aeruginosa = test: Antibacterial activity against Pseudomonas aeruginosa by micro-broth dilution method; format: functional
Cutibacterium acnes = test: Antibacterial activity against Propionibacterium acnes ATCC 6919 by micro-broth dilution method; format: functional
Escherichia coli = test: Antibacterial activity against Escherichia coli by micro-broth dilution method; format: functional
Enterococcus faecalis = test: Antibacterial activity against Enterococcus faecalis ATCC 33186 by microbroth dilution method; format: functional
Streptococcus pyogenes = test: Antibacterial activity against Streptococcus pyogenes ATCC 700294 by micro-broth dilution method; format: functional
Staphylococcus aureus [2] = test: Antibacterial activity against methicillin-resistant Staphylococcus aureus ATCC 33591 by micro-broth dilution method; format: functional
Streptococcus pneumoniae = test: Antibacterial activity against Streptococcus pneumoniae DAW30 by micro-broth dilution method; format: functional
[3] = tested on: Mycobacterium tuberculosis; test: Antimycobacterial activity against Mycobacterium tuberculosis H37Rv after 7 days by micro-broth dilution method; format: functional; conditions: for MIC: 168 h
[4] = Selectivity index, ratio of IC50 for african green monkey Vero cells to MIC for methicillin- sensitive Staphylococcus aureus 8325 ATCC 35556; format: functional
Outline: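 Selectivity index is calculated as the Vero cell cytotoxic IC50 divided by the MIC against the wild-type, drug-sensitive, methicillin-sensitive S. aureus 8325 (ATCC 35556).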

Vero = test: Cytotoxicity against african green monkey Vero cells after 72 hrs by MTT proliferation assay; format: cell-based; conditions: Chlorocebus sabaeus
Outline: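 IC50 is taken as the concentration that lowers Vero kidney cell viability by 50%.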

| SMILES | MIC (Pseudomonas aeruginosa) [µg/mL] | MIC (Escherichia coli) [µg/mL] | MIC (Staphylococcus aureus [1]) [µg/mL] | MIC (Bacillus subtilis) [µg/mL] | MIC (Bacillus anthracis) [µg/mL] | MIC (Cutibacterium acnes) [µg/mL] | MIC (Enterococcus faecalis) [µg/mL] | MIC (Streptococcus pyogenes) [µg/mL] | MIC (Staphylococcus aureus [2]) [µg/mL] | Ratio [4] | MIC (Streptococcus pneumoniae) [µg/mL] | MIC [3] [µg/mL] | IC50 (Vero) [µg/mL] | also measured |
| --- | --- | --- | --- | --- | --- | --- | --- | --- | --- | --- | --- | --- | --- | --- |
| COc1cccc(CN2C(=O)C(C#N)=C(O)[C@@H]2CC(C)C)c1 | > 200 | > 200 |  |  |  |  |  |  |  |  |  |  |  | Activity (Staphylococcus aureus [1]): inactive; Activity (Bacillus subtilis): inactive; Activity (Bacillus anthracis): inactive; Activity (Cutibacterium acnes): inactive; Activity (Enterococcus faecalis): inactive; Activity (Streptococcus pyogenes): inactive; Activity (Staphylococcus aureus [2]): inactive; Activity (Streptococcus pneumoniae): inactive; Activity [3]: inactive |
| N#CC1=C(O)[C@@H](Cc2ccccc2)N(Cc2ccccc2)C1=O | > 200 | > 200 |  |  |  |  |  |  |  |  |  |  |  | Activity (Staphylococcus aureus [1]): inactive; Activity (Bacillus subtilis): inactive; Activity (Bacillus anthracis): inactive; Activity (Cutibacterium acnes): inactive; Activity (Enterococcus faecalis): inactive; Activity (Streptococcus pyogenes): inactive; Activity (Staphylococcus aureus [2]): inactive; Activity (Streptococcus pneumoniae): inactive; Activity [3]: inactive |
| CCCCN1C(=O)/C(=C(/C)O)C(=O)[C@@H]1CC(C)C | > 200 | > 200 | 3.12 (≈ 12.3 µM) | 6.25 (≈ 24.7 µM) | 12.5 (≈ 49.3 µM) | 0.8 (≈ 3.16 µM) | 1.6 (≈ 6.32 µM) | > 200 | 6.25 (≈ 24.7 µM) | 81.4 | 100 (≈ 395 µM) | 100 (≈ 395 µM) | 254 (≈ 1000 µM) |  |
| CCCCCCCCCCN1C(=O)/C(=C(/C)O)C(=O)[C@H]1CC(C)C | > 200 | > 200 | 0.4 (≈ 1.19 µM) | 0.8 (≈ 2.37 µM) | 0.8 (≈ 2.37 µM) | 0.8 (≈ 2.37 µM) | 1.6 (≈ 4.74 µM) | 50 (≈ 148 µM) | 0.8 (≈ 2.37 µM) | 15.8 | 6.25 (≈ 18.5 µM) | 25 (≈ 74.1 µM) | 6.3 (≈ 18.7 µM) |  |
| CCCCCCCCCCN1C(=O)/C(=C(/C)O)C(=O)[C@@H]1Cc1ccccc1 | > 200 | > 200 | 0.2 (≈ 0.538 µM) | 0.4 (≈ 1.08 µM) | 0.2 (≈ 0.538 µM) | 0.4 (≈ 1.08 µM) | 0.8 (≈ 2.15 µM) | 50 (≈ 135 µM) | 0.8 (≈ 2.15 µM) | 105.5 | 12.5 (≈ 33.6 µM) | 50 (≈ 135 µM) | 21.1 (≈ 56.8 µM) |  |
| C/C(O)=C1\C(=O)[C@@H](CC(C)C)N(Cc2ccc(F)cc2)C1=O | > 200 | > 200 | 12.5 (≈ 40.9 µM) | 12.5 (≈ 40.9 µM) | 12.5 (≈ 40.9 µM) | 12.5 (≈ 40.9 µM) | 50 (≈ 164 µM) | 100 (≈ 327 µM) | 12.5 (≈ 40.9 µM) | 2.8 | 25 (≈ 81.9 µM) | 100 (≈ 327 µM) | 35.3 (≈ 116 µM) |  |
| CC(C)=CCCC(C)CCN1C(=O)/C(=C(/C)O)C(=O)[C@@H]1CC(C)C (some centres not stated) | > 200 | > 200 | 0.4 (≈ 1.19 µM) | 0.8 (≈ 2.38 µM) | 0.4 (≈ 1.19 µM) | 0.4 (≈ 1.19 µM) | 0.8 (≈ 2.38 µM) | 25 (≈ 74.5 µM) | 0.8 (≈ 2.38 µM) | 18.3 | 3.25 (≈ 9.69 µM) | 200 (≈ 596 µM) | 7.3 (≈ 21.8 µM) |  |
| COc1cccc(CN2C(=O)/C(=C(/C)O)C(=O)[C@@H]2CC(C)C)c1 | > 200 | > 200 | 12.5 (≈ 39.4 µM) | 25 (≈ 78.8 µM) | 25 (≈ 78.8 µM) | 12.5 (≈ 39.4 µM) | 100 (≈ 315 µM) | 200 (≈ 630 µM) | 25 (≈ 78.8 µM) | 3.2 | 50 (≈ 158 µM) | 100 (≈ 315 µM) | 40 (≈ 126 µM) |  |
| C/C(O)=C1\C(=O)[C@H](CC(C)C)N(Cc2ccc(F)cc2)C1=O | > 200 | > 200 | 12.5 (≈ 40.9 µM) | 25 (≈ 81.9 µM) | 12.5 (≈ 40.9 µM) | 6.25 (≈ 20.5 µM) | 50 (≈ 164 µM) | 100 (≈ 327 µM) | 25 (≈ 81.9 µM) | 2.2 | 50 (≈ 164 µM) | 100 (≈ 327 µM) | 27.8 (≈ 91 µM) |  |
| CCC(C)[C@H]1C(=O)/C(=C(\C)O)C(=O)N1Cc1ccccc1 (some centres not stated) | > 200 | > 200 | 6.25 (≈ 21.7 µM) | 25 (≈ 87 µM) | 3.12 (≈ 10.9 µM) | 6.25 (≈ 21.7 µM) | 6.25 (≈ 21.7 µM) | > 200 | 6.25 (≈ 21.7 µM) | 4.2 | 50 (≈ 174 µM) | 50 (≈ 174 µM) | 26.3 (≈ 91.5 µM) |  |
| C/C(O)=C1\C(=O)[C@@H](Cc2ccccc2)N(Cc2ccccc2)C1=O | > 200 | > 200 | 25 (≈ 77.8 µM) | 25 (≈ 77.8 µM) | 25 (≈ 77.8 µM) | 25 (≈ 77.8 µM) | 100 (≈ 311 µM) | 200 (≈ 622 µM) | 25 (≈ 77.8 µM) | 3.2 | 50 (≈ 156 µM) | > 200 | 80.6 (≈ 251 µM) |  |
| CCCCCCCCCCN1C(=O)/C(=C(/C)O)C(=O)[C@@H]1CC(C)C | > 200 | > 200 | 0.4 (≈ 1.19 µM) | 0.8 (≈ 2.37 µM) | 0.8 (≈ 2.37 µM) | 0.8 (≈ 2.37 µM) | 1.6 (≈ 4.74 µM) | 50 (≈ 148 µM) | 0.8 (≈ 2.37 µM) | 36.8 | 6.25 (≈ 18.5 µM) | 12.5 (≈ 37 µM) | 14.7 (≈ 43.6 µM) |  |
| CCCCCCCCCCN1C(=O)C(C#N)=C(O)[C@@H]1CC(C)C | > 200 | > 200 |  |  |  |  |  |  |  |  |  | 3.12 (≈ 9.74 µM) |  |  |
| CCC(C)[C@H]1C(O)=C(C#N)C(=O)N1Cc1ccccc1 (some centres not stated) | > 200 | > 200 |  |  |  |  |  |  |  |  |  |  |  | Activity (Staphylococcus aureus [1]): inactive; Activity (Bacillus subtilis): inactive; Activity (Bacillus anthracis): inactive; Activity (Cutibacterium acnes): inactive; Activity (Enterococcus faecalis): inactive; Activity (Streptococcus pyogenes): inactive; Activity (Staphylococcus aureus [2]): inactive; Activity (Streptococcus pneumoniae): inactive; Activity [3]: inactive |
| C/C(O)=C1\C(=O)[C@H](CC(C)C)N(Cc2ccc(-c3ccccc3)cc2)C1=O | > 200 | > 200 | 0.2 (≈ 0.55 µM) | 0.4 (≈ 1.1 µM) | 0.4 (≈ 1.1 µM) | 0.2 (≈ 0.55 µM) | 0.8 (≈ 2.2 µM) | 25 (≈ 68.8 µM) | 0.8 (≈ 2.2 µM) | 98.5 | 12.5 (≈ 34.4 µM) | 50 (≈ 138 µM) | 19.7 (≈ 54.2 µM) |  |
| N#CC1=C(O)[C@H](Cc2ccccc2)N(Cc2ccccc2)C1=O | > 200 | > 200 |  |  |  |  |  |  |  |  |  |  |  | Activity (Staphylococcus aureus [1]): inactive; Activity (Bacillus subtilis): inactive; Activity (Bacillus anthracis): inactive; Activity (Cutibacterium acnes): inactive; Activity (Enterococcus faecalis): inactive; Activity (Streptococcus pyogenes): inactive; Activity (Staphylococcus aureus [2]): inactive; Activity (Streptococcus pneumoniae): inactive; Activity [3]: inactive |
| CC(C)C[C@@H]1C(O)=C(C#N)C(=O)N1Cc1ccc(F)cc1 | > 200 | > 200 |  |  |  |  |  |  |  |  |  |  |  | Activity (Staphylococcus aureus [1]): inactive; Activity (Bacillus subtilis): inactive; Activity (Bacillus anthracis): inactive; Activity (Cutibacterium acnes): inactive; Activity (Enterococcus faecalis): inactive; Activity (Streptococcus pyogenes): inactive; Activity (Staphylococcus aureus [2]): inactive; Activity (Streptococcus pneumoniae): inactive; Activity [3]: inactive |
| C/C(O)=C1\C(=O)[C@H](Cc2ccccc2)N(Cc2ccccc2)C1=O | > 200 | > 200 | 12.5 (≈ 38.9 µM) | 25 (≈ 77.8 µM) | 25 (≈ 77.8 µM) | 12.5 (≈ 38.9 µM) | 100 (≈ 311 µM) | > 200 | 25 (≈ 77.8 µM) | 6.1 | 100 (≈ 311 µM) | > 200 | 75.7 (≈ 236 µM) |  |
| CC(C)C[C@H]1C(O)=C(C#N)C(=O)N1Cc1ccc(F)cc1 | > 200 | > 200 |  |  |  |  |  |  |  |  |  |  |  | Activity (Staphylococcus aureus [1]): inactive; Activity (Bacillus subtilis): inactive; Activity (Bacillus anthracis): inactive; Activity (Cutibacterium acnes): inactive; Activity (Enterococcus faecalis): inactive; Activity (Streptococcus pyogenes): inactive; Activity (Staphylococcus aureus [2]): inactive; Activity (Streptococcus pneumoniae): inactive; Activity [3]: inactive |
| C/C(O)=C1\C(=O)[C@H](CC(C)C)N(CC2=CCC3CC2C3(C)C)C1=O (some centres not stated) | > 200 | > 200 | 1.6 (≈ 4.83 µM) | 1.6 (≈ 4.83 µM) | 0.8 (≈ 2.41 µM) | 0.8 (≈ 2.41 µM) | 1.6 (≈ 4.83 µM) | 25 (≈ 75.4 µM) | 1.6 (≈ 4.83 µM) | 22.1 | 50 (≈ 151 µM) | 100 (≈ 302 µM) | 35.4 (≈ 107 µM) |  |
| CCN1C(=O)/C(=C(/C)O)C(=O)[C@@H]1Cc1ccccc1 | > 200 | > 200 | 200 (≈ 771 µM) | > 200 | 50 (≈ 193 µM) | 100 (≈ 386 µM) | > 200 | > 200 | > 200 |  | > 200 | > 200 |  |  |
| CCCCCCCCCCN1C(=O)/C(=C(/C)O)C(=O)[C@@H]1C(C)C | > 200 | > 200 | 0.8 (≈ 2.47 µM) | 0.4 (≈ 1.24 µM) | 0.8 (≈ 2.47 µM) | 0.4 (≈ 1.24 µM) | 0.8 (≈ 2.47 µM) | 25 (≈ 77.3 µM) | 0.8 (≈ 2.47 µM) | 8.8 | 6.25 (≈ 19.3 µM) | 12.5 (≈ 38.6 µM) | 7 (≈ 21.6 µM) |  |
